The record followed here is ChEMBL document CHEMBL1150381, “Effects of amide constituents from pepper on adipogenesis in 3T3-L1 cells” (Bioorg Med Chem Lett, 2008).

The subject of series [1] is 3T3-L1. Description: Antidiabetic activity in mouse 3T3L1 cells assessed as enhancement of triglyceride accumulation at 1 uM. The class given is functional. The procedure, abridged: (§1)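 3T3-L1 cells (5.0 × 10^4/well) in DMEM + 10% FCS; after 24 h differentiated 72 h in high-glucose DMEM/10% FCS with 1 µM dexamethasone, 0.5 mM IBMX, 5 µg/mL insulin, then maintenance medium (10% FCS, 5 µg/mL insulin) 4 days. Compound in DMSO (final 0.1%) in both media. Day 8: cells sonicated in water, triglyceride measured by enzymatic kit; means ± SEM, n = 4.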

Series [2] relates to 3T3-L1. Description: Antidiabetic activity in mouse 3T3L1 cells assessed as enhancement of triglyceride accumulation at 3 uM. It counts as functional. The procedure, abridged: as §1
Series [3] relates to 3T3-L1. Description: Antidiabetic activity in mouse 3T3L1 cells assessed as enhancement of triglyceride accumulation at 10 uM. It counts as functional. The procedure, abridged: as §1
The test system of series [4] is 3T3-L1. Description: Antidiabetic activity in mouse 3T3L1 cells assessed as enhancement of triglyceride accumulation at 30 uM. The class given is functional. The procedure, abridged:
as §1

In series [5] the test system is 3T3-L1. Description: Cytotoxicity against mouse 3T3L1 cells at 30 uM. It counts as cell-based. To be noted: 3t3-l1, 30 µM. The procedure, abridged:
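Cells differentiated and treated through day 8 as in triglyceride assay; cytotoxicity at 30 µM judged by cell detachment from culture plate surface.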

In series [6] the test system is 3T3-L1. Description: Induction of adiponectin release to medium in mouse 3T3L1 cells at 10 uM by ELISA. It counts as functional, cell-based. The procedure, abridged: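 3T3-L1 cells (5.0 × 10^4/well) differentiated, then maintenance medium 4 days; compound in DMSO (final 0.1%) present in media; on day 8 adiponectin in culture medium quantified by ELISA.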
A general note: ELISA stands for enzyme-linked immunosorbent assay.

For series [7], the system named is 3T3-L1. Description: Increase in 2-deoxyglucose uptake in mouse 3T3L1 cells at 3 uM by liquid scintillation counter. It counts as functional, cell-based. The procedure, abridged: (§2)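 Cells differentiated as for triglyceride assay with compound in DMSO (final 0.1%) in differentiation and maintenance media. Day 8: serum-free 4 h, KRP buffer wash, 20 min with 100 nM insulin, then 0.1 mM 2-deoxyglucose plus [3H]2-deoxyglucose (1 µCi/mL) 10 min at 37 °C. Lysed in 1 M NaOH, neutralized, scintillation counted; cytochalasin B (20 µM) nonspecific uptake subtracted.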

The subject of series [8] is 3T3-L1. Description: Increase in PPARgamma2 mRNA expression in mouse 3T3L1 cells after 4 days by RT-PCR. It counts as functional, cell-based. The procedure, abridged: (§3)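 3T3-L1 cells (1.0 × 10^6/well) in DMEM + 10% FCS, differentiated with compound; control 0.1% DMSO; mRNA levels of adiponectin, PPARγ2, GLUT4, IRS-1 assessed; means ± SEM, n = 3.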
Series [9] deals with 3T3-L1. Description: Increase in adiponectin mRNA expression in mouse 3T3L1 cells at 10 uM after 4 days by RT-PCR. It counts as functional, cell-based. The procedure, abridged:
as §3

In series [10] the test system is 3T3-L1. Description: Increase in 2-deoxyglucose uptake in mouse 3T3L1 cells by liquid scintillation counter. It counts as functional, cell-based. The procedure, abridged:
as §2

The subject of series [11] is 3T3-L1. Description: Increase in GLUT4 mRNA expression in mouse 3T3L1 cells after 4 days by RT-PCR. It counts as functional, cell-based. The procedure, abridged: as §3
In series [12] the test system is 3T3-L1. Description: Increase in IRS1 mRNA expression in mouse 3T3L1 cells at 30 uM after 4 days by RT-PCR. It counts as functional, cell-based. The procedure, abridged:
as §3

The source made the active and inactive calls. The rule behind the calls is not given here.

Consider `O=C(CCCCCC/C=C/c1ccc2c(c1)OCO2)N1CCCCC1` [PIPERROLEIN B], for which the Activity was -2.8% with 3T3-L1 [1], 30.3% with 3T3-L1 [2], 20.9% in the series with 3T3-L1 [3] and 9.4% in the series on 3T3-L1 [4].

For `O=C(O)/C=C/C=C/CC/C=C/c1ccc2c(c1)OCO2`, the Activity was -3.9% in the series with 3T3-L1 [1], 1.5% in the series with 3T3-L1 [2], 3.9% with 3T3-L1 [3] and -7.3% in the series with 3T3-L1 [4].

Turning to `O=C(/C=C/CCCCCC/C=C/c1ccc2c(c1)OCO2)N1CCCCC1` [PIPERCHABAMIDE B], the Activity in the series with 3T3-L1 [5] was -30.3%; with 3T3-L1 [1] it was -14.1%; in the series on 3T3-L1 [2], -2.2%; in the series with 3T3-L1 [3], -3.5%.

Take `COC(=O)/C=C/C=C/c1ccc2c(c1)OCO2` [METHYL PIPERATE]: the Activity with 3T3-L1 [1] is listed as 5.2%; with 3T3-L1 [2], 17.8%; in the series with 3T3-L1 [3], 25.2%; in the series on 3T3-L1 [4] it was 17.1%.

Turning to `CCCCC/C=C\CCCCCCCC/C=C/C=C/C(=O)NCC(C)C`, the Activity is given as -3% with 3T3-L1 [1], -7.2% in the series with 3T3-L1 [2], 7.2% in the series with 3T3-L1 [3] and 20.2% in the series with 3T3-L1 [4].

Turning to `CC(C)CNC(=O)/C=C/C=C/c1ccc2c(c1)OCO2` [PIPERLONGUMININE], the Activity in the series on 3T3-L1 [1] came out at 19.5%; with 3T3-L1 [2], 28.1%; with 3T3-L1 [3] it was 31.8%; in the series with 3T3-L1 [4], 20.4%.

Turning to `CC(C)CNC(=O)/C=C/C=C/CC/C=C/c1ccc2c(c1)OCO2` [RETROFRACTAMIDE A], the result in the series on 3T3-L1 [6], in the series with 3T3-L1 [7], in the series with 3T3-L1 [8], in the series on 3T3-L1 [9], in the series with 3T3-L1 [11] and in the series on 3T3-L1 [12] was Active. The Activity entry in the series on 3T3-L1 [10] is “Dose-dependent effect”; in the series with 3T3-L1 [1] it was 25.1%; in the series with 3T3-L1 [2], 27.3%; in the series with 3T3-L1 [3], 27.8%; with 3T3-L1 [4] it was 33.3%.

Consider `CC(C)CNC(=O)/C=C/C=C/CCCCCC/C=C/c1ccc2c(c1)OCO2` [GUINEENSINE], for which the Activity with 3T3-L1 [1] is 1.5%; with 3T3-L1 [2], 9.7%; in the series with 3T3-L1 [3], 0.8%; with 3T3-L1 [4], 2%.

As for `CCOC(=O)/C=C/C=C/CC/C=C/c1ccc2c(c1)OCO2`, the Activity in the series on 3T3-L1 [1] is listed as 2.9%; in the series with 3T3-L1 [2], 2.9%; in the series on 3T3-L1 [3] it was 1.2%; in the series on 3T3-L1 [4], 8.7%.

In the case of `CCCCCCCCCCCCC/C=C/C=C/C(=O)NCC(C)C`, the Activity in the series on 3T3-L1 [1] is listed as 14.1%; in the series with 3T3-L1 [2], 3.3%; in the series with 3T3-L1 [3] it was 19.6%; in the series with 3T3-L1 [4] it was 20.6%.

`CCCCC/C=C/C=C/C(=O)NCC(C)C` [PELLITORIN]: the Activity with 3T3-L1 [1] came to 4.4%; in the series with 3T3-L1 [2] it was 18.2%; in the series on 3T3-L1 [3] it was 10%; in the series with 3T3-L1 [4], 6.2%.

As to `O=C(/C=C/CCc1ccc2c(c1)OCO2)N1CCCCC1` [PIPERANINE], the Activity in the series on 3T3-L1 [1] is 20.4%; in the series with 3T3-L1 [2], 19.1%; in the series on 3T3-L1 [3] it was 13.1%; in the series with 3T3-L1 [4], 8.3%.

As to `O=C(/C=C/CCCC/C=C/c1ccc2c(c1)OCO2)N1CCCCC1` [PIPERNONALINE], the Activity in the series with 3T3-L1 [5] is given as -61.2%; in the series on 3T3-L1 [1] it was 1%; in the series on 3T3-L1 [2], 5.4%; with 3T3-L1 [3], 10.5%.

Turning to `O=C(/C=C/C=C/CCCC/C=C/c1ccc2c(c1)OCO2)N1CCCCC1` [PIPERUNDECALIDIENE], the Activity with 3T3-L1 [5] is -60.8%; with 3T3-L1 [1] it was -13%; in the series with 3T3-L1 [2] it was -7.3%; with 3T3-L1 [3] it was 7.3%.

Turning to `CC(C)CNC(=O)/C=C/CCCC/C=C/c1ccc2c(c1)OCO2` [RETROFRACTAMIDE C], the Activity in the series on 3T3-L1 [1] was 9.7%; in the series on 3T3-L1 [2], 15%; with 3T3-L1 [3] it was 22.2%; with 3T3-L1 [4] it was 15.4%.

`O=C(/C=C/C=C/CC/C=C/c1ccc2c(c1)OCO2)N1CCCCC1` [DEHYDROPIPERNOLINE]: the Activity with 3T3-L1 [5] is listed as -19.9%; with 3T3-L1 [1] it was 0.5%; with 3T3-L1 [2] it was 1.8%; in the series on 3T3-L1 [3], 1.5%.

As for `CC(C)CNC(=O)/C=C/C=C/CCCCCCCC/C=C/c1ccc2c(c1)OCO2` [BRACHYSTAMIDE B], the Activity in the series on 3T3-L1 [1] is 11.1%; in the series with 3T3-L1 [2], 18.5%; with 3T3-L1 [3], 16.8%; in the series on 3T3-L1 [4] it was 13.7%.

`Cc1c(C)c2c(c(C)c1O)CCC(C)(COc1ccc(CC3SC(=O)NC3=O)cc1)O2` (centres undefined) [TROGLITAZONE]: the result in the series with 3T3-L1 [7] was Active. The values for the Activity with 3T3-L1 [1], with 3T3-L1 [2] and in the series with 3T3-L1 [3] were 33.8%, 40.5% and 39.6%, respectively.

Consider `O=C(/C=C/C=C/CCCCCC/C=C/c1ccc2c(c1)OCO2)N1CCCCC1` [PIPERCHABAMIDE C], for which the Activity is on record as 9.4% in the series with 3T3-L1 [1], 17.6% in the series on 3T3-L1 [2], -10.2% in the series with 3T3-L1 [3] and -11% in the series with 3T3-L1 [4].

`CCCCCCC/C=C/C=C/C(=O)NCC(C)C`: the Activity in the series on 3T3-L1 [1] is 10.1%; in the series on 3T3-L1 [2] it was 16.3%; in the series with 3T3-L1 [3], 11.1%; in the series with 3T3-L1 [4] it was 15.3%.

For the compound `CC(C)CNC(=O)/C=C/C=C/CCCC/C=C/c1ccc2c(c1)OCO2` [RETROFRACTAMIDE B], the Activity amounted to 18.8% in the series on 3T3-L1 [1], 29.9% in the series with 3T3-L1 [2], 28.4% with 3T3-L1 [3] and 27.6% in the series on 3T3-L1 [4].

As to `O=C(/C=C/C=C/c1ccc2c(c1)OCO2)N1CCCCC1` [PIPERINE], the Activity in the series on 3T3-L1 [1] is -1.2%; in the series on 3T3-L1 [2], -3.9%; in the series with 3T3-L1 [3], -14.2%; in the series with 3T3-L1 [4], -1.2%.

With `CC(C)CNC(=O)/C=C/CCCCCC/C=C/c1ccc2c(c1)OCO2` [PIPERCHABAMIDE D], the Activity with 3T3-L1 [1] is recorded as 1.7%; in the series on 3T3-L1 [2] it was 8%; in the series with 3T3-L1 [3], 8.5%; in the series with 3T3-L1 [4], 4.7%.
